These results are taken from ChEMBL document CHEMBL1142915, “Synthesis, structure, and estrogenic activity of 4-amino-3-(2-methylbenzyl)coumarins on human breast carcinoma cells” (Bioorg Med Chem, 2007).

One assay relates to MDA-MB-231. Nature of the assay: Effect on proliferation of estrogen receptor deficient MDA-MB-231 cells at 1 uM after 3 days. The class given is functional, cell-based. The settings on record: Homo sapiens. In a few lines:
(§1)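 Cells were held at least 2 days in phenol red-free DMEM with 10% charcoal-stripped FBS at 37 °C and 5% CO2, then plated at 10^4 cells/cm2. On day 1 the medium was replaced with medium containing compound at 10^-6 M. On day 4 cells were trypsinized and counted electronically. Values are % of untreated control, mean of four determinations ±SD, by ANOVA with Dunnett's test.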

Assay [1] relates to MCF7. As to the kind of experiment: Abrogation of estrogen receptor down regulation in MCF7 cells at 10 uM after 7 hrs. The settings on record: Homo sapiens.
Assay [2] deals with MCF7. Nature of the assay: Increase in proliferation of estrogen receptor expressing MCF7 cells at 1 uM after 3 days. The class given is functional, cell-based. The settings on record: Homo sapiens. The method in brief: as §1
In assay [3] the test system is MCF7. Nature of the assay: Down regulation of estrogen receptor expression in MCF7 cells at 1 uM after 24 hrs. The class given is functional, cell-based. The settings on record: Homo sapiens. In a few lines:
(§2)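 MCF-7 cells were kept at least 2 days in phenol red-free DMEM with 10% charcoal-stripped FBS, seeded on glass coverslips at 10^4 cells/cm2, and treated 2 days later for 24 h. After fixation they were immunostained for ERα with HC-20 rabbit antiserum (1:40, 60 min, Triton-permeabilized) and Texas Red amplification. Median nuclear gray level was measured over about 80–120 nuclei per culture and expressed relative to untreated control. Statistics: Kruskal–Wallis with Dunn's test.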

The target in assay [4] is T1, Estrogen receptor (Homo sapiens) (UniProt P03372).
T1 sequence (whole entry): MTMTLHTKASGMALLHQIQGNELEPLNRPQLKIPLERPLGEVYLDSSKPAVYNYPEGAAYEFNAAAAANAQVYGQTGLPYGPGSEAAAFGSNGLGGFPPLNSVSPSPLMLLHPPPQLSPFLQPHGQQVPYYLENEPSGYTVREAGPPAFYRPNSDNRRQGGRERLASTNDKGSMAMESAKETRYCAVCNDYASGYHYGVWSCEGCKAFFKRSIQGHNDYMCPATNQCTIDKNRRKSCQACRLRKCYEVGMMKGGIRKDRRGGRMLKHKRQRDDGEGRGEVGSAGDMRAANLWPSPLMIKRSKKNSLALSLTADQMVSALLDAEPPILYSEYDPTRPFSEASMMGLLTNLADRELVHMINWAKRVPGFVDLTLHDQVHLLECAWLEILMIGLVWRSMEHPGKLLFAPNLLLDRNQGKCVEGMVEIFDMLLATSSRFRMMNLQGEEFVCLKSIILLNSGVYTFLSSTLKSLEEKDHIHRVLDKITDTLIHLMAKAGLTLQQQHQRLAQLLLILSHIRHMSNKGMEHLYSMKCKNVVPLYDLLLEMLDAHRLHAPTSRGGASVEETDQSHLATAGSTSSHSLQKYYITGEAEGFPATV
Nature of the assay: Displacement of [3H]17beta-estradiol from estrogen receptor relative to estradiol. In a few lines: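 Purified recombinant human ERα, diluted in 1 mg/mL BSA, adsorbed onto hydroxyapatite, washed, then incubated overnight at 0–4 °C with 1 nM [3H]E2 plus increasing amounts of cold E2 or test compound. HAP-bound radioactivity was extracted with ethanol and counted by liquid scintillation. RBA = […] × 100.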

Assay [5] relates to MCF7. Nature of the assay: Inhibition of increase in proliferation of estrogen receptor expressing MCF7 cells at 10 uM after 3 days. The class given is functional, cell-based. As to conditions: Homo sapiens.
In assay [6] the test system is MCF7. As to the kind of experiment: Down regulation of estrogen receptor expression in MCF7 cells at 1 nM after 24 hrs. The class given is functional, cell-based. As to conditions: Homo sapiens. In a few lines:
as §2

The next assay addresses T2, Estrogen receptor (Homo sapiens, UniProt P03372).
T2 sequence (P03372 whole entry): T1 sequence (whole entry)
Nature of the assay: Activity at ER assessed as enhancement of estrogen response element-driven gene transactivation in MVLN cells after 24 hrs by luciferase reporter gene assay relative to control.

Active and inactive are the calls of the source. The calls are words filed in the database; no cut-off is given here. Residues, ends and D or L forms follow the SMILES beside them. *: point of attachment. Cbz = O=C(OCc1ccccc1)* Bounds are passed on as bounds.

Turning to `CCCCCNc1c(Cc2ccccc2C)c(=O)oc2cc(OC)ccc12`, the outcome in the assay on MDA-MB-231 was inactive.
For the molecule `CC(C)C[C@@H](C=O)NC(=O)[C@H](CC(C)C)NC(=O)[C@H](CC(C)C)NC(=O)OCc1ccccc1` (Cbz-Leu-Leu-Leu-aldehyde), the result in the assay on MCF7 [1] was Active.
`Cc1ccccc1Cc1c(NC2CCCCC2)c2ccccc2oc1=O`: the outcome with MCF7 [2] and in the assay on MCF7 [3] was Active. The result with MDA-MB-231 was inactive.
In the case of `Cc1ccccc1Cc1c(NCCc2ccccc2)c2ccccc2oc1=O`, the result with MDA-MB-231 was inactive.
In the case of `Cc1ccccc1Cc1c(NC2CCCC2)c2ccccc2oc1=O`, the outcome in the assay on MCF7 [2] and in the assay with MCF7 [3] was Active. For the same molecule, the result with MDA-MB-231 was inactive. In addition, the RBA in assay [4] was under 0.1%.
With `C[C@]12CC[C@@H]3c4ccc(O)cc4C[C@@H](CCCCCCCCC[S+]([O-])CCCC(F)(F)C(F)(F)F)[C@H]3[C@@H]1CC[C@@H]2O` (some centres undefined), in the assay on MCF7 [5], the result was Active.
Regarding `C[C@]12CC[C@@H]3c4ccc(O)cc4CC[C@H]3[C@@H]1CC[C@@H]2O`, the outcome in the assay on MCF7 [6] was Active.
On to `CCCCCCCCCCCCNc1c(Cc2ccccc2C)c(=O)oc2ccccc12`, for which the result with MDA-MB-231 was inactive. Moreover, on Estrogen receptor, the concentration giving a half-maximal response (EC50) is 100 nM.
